This note sets out measurements from ChEMBL document CHEMBL3526104 (Drug Metab Dispos, 2011).

The test system of data set [1] is Homo sapiens. The data set is described as follows: AUC (0 to infinity) in healthy human assessed as fold change in presence of casopitant 120 mg, po once daily administered for 14 days. Type of data set: ADME, organism-based, Plasma. As to conditions: in vivo, 336 h.
For data set [2], the system named is Homo sapiens. The data set is described as follows: AUC (0 to infinity) in healthy human assessed as fold change in presence of casopitant 30 mg, po once daily administered for 3 days. Particulars: in vivo, 72 h. It is filed as ADME, organism-based, Plasma.
For data set [3], the system named is Homo sapiens. The data set is described as follows: AUC (0 to infinity) in healthy human assessed as fold change in presence of casopitant 120 mg, po once daily administered for 3 days. Type of data set: ADME, organism-based, Plasma. Particulars: in vivo, 72 h.
For data set [4], the system named is Homo sapiens. The experiment in a line: AUC (0 to infinity) in healthy human assessed as fold change in presence of casopitant 30 mg, po once daily administered for 14 days. It is filed as ADME, organism-based, Plasma. As to conditions: in vivo, 336 h.
The test system of data set [5] is Homo sapiens. The data set is described as follows: AUC in healthy human assessed as fold change at 150 mg, po in presence of 600 mg rifampin. As to conditions: in vivo. Also on record: dosed compound name Casopitant. Type of data set: ADME, organism-based, Plasma. The method in brief:
(§1)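 Open-label study, 12 healthy subjects: single oral 150 mg dose alone on Day 1, then with oral rifampin 600 mg once daily (study Days 9-17), co-dosed on Day 16. Plasma parent drug measured by validated HPLC-MS/MS at selected time points; fold change from geometric means of AUC(0-t) and Cmax, 90% CI.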

The nature of data set [6]: Tmax in healthy human at 150 mg, po administered as single dose. It is filed as ADME, organism-based. Also on record: dosed compound name Casopitant. Particulars: in vivo.
Data set [7] can be described thus: Lipophilicity, log P of the compound. Type of data set: physicochemical. Particulars: octanol/water.
Data set [8] in a line: Tmax in healthy human at 150 mg, po administered as single dose on day 8 and cotreated with rifampin at 600 mg, po qd on day 1 to 9. It is filed as ADME, organism-based. As to conditions: in vivo. Further details: dosed compound name Casopitant.
The target of data set [9] is T1, Cytochrome P450 3A4 (Homo sapiens, UniProt P08684). The experiment in a line: Drug metabolism in human liver microsomes assessed as CYP3A4-mediated GSK525060 formation at 5 to 20 uM up to 30 mins by HPLC-MS/MS method. Type of data set: ADME. Particulars: 0.5 h. The gist of the method:
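Pooled human liver microsomes in 50 mM phosphate buffer, pH 7.4, with an NADPH-generating system. […] GSK525060 measured by HPLC-MS/MS.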
For orientation: Liver microsomes are vesicles of endoplasmic reticulum, rich in cytochrome P450 enzymes.

Data set [10] in a line: Dissociation constant, pKa of the compound. It is filed as physicochemical.
The nature of data set [11]: Cmax in healthy human at 100 mg, po administered as single dose. It is filed as ADME, organism-based. As to conditions: in vivo.
Data set [12] can be described thus: Cmax in healthy human at 100 mg, po administered as single dose on day 4 and cotreated with ketoconazole at 400 mg, po qd on day 1 to 7. Type of data set: ADME, organism-based. As to conditions: in vivo.
The nature of data set [13]: Half life in healthy human at 150 mg, po administered as single dose. Type of data set: ADME, organism-based. Further details: dosed compound name Casopitant. Particulars: in vivo.
A short description of data set [14]: Cmax in healthy human at 150 mg, po administered as single dose. As to conditions: in vivo. It is filed as ADME, organism-based.
Data set [15] can be described thus: Half life in healthy human at 150 mg, po administered as single dose on day 8 and cotreated with rifampin at 600 mg, po qd on day 1 to 9. It is filed as ADME, organism-based. Further details: dosed compound name Casopitant. Particulars: in vivo.
Another data set deals with Liver microsome. The experiment in a line: Intrinsic clearance in human liver microsomes assessed per mg protein. Type of data set: ADME. The gist of the method:
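CLint derived from Km and Vmax of GSK525060 formation in human liver microsomes. […] Metabolite measured by HPLC-MS/MS; Michaelis-Menten fit by non-linear regression.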

The subject of data set [16] is Homo sapiens. The experiment in a line: Cmax in healthy human assessed as fold change at 150 mg, po in presence of 600 mg rifampin. It is filed as ADME, organism-based. Also on record: dosed compound name Casopitant. Particulars: in vivo. The gist of the method: as §1
Data set [17] concerns Homo sapiens. The experiment in a line: Cmax in healthy human assessed as fold change at 100 mg, po in presence of 400 mg ketoconazole. Type of data set: ADME, organism-based. Particulars: in vivo. Also on record: dosed compound name Casopitant. The method in brief:
(§2)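 Open-label study, healthy subjects (n=12 enrolled; 13 per treatment in table): single oral 100 mg dose given alone on Day 1, then with oral ketoconazole 400 mg once daily for 7 days, co-dosed on Day 4 of ketoconazole. Plasma parent drug measured by validated HPLC-MS/MS at selected time points; ratios from geometric means of AUC(0-t) and Cmax, 90% CI.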

Data set [18] can be described thus: AUC (0 to t) in healthy human at 150 mg, po administered as single dose on day 8 and cotreated with rifampin at 600 mg, po qd on day 1 to 9. Type of data set: ADME, organism-based. Further details: dosed compound name Casopitant. Particulars: plasma.
Data set [19] in a line: AUC (0 to t) in healthy human at 100 mg, po administered as single dose on day 4 and cotreated with ketoconazole at 400 mg, po qd on day 1 to 7. It is filed as ADME, organism-based. Further details: dosed compound name Casopitant. As to conditions: plasma.
A short description of data set [20]: Tmax in healthy human at 100 mg, po administered as single dose on day 4 and cotreated with ketoconazole at 400 mg, po qd on day 1 to 7. Also on record: dosed compound name Casopitant. Type of data set: ADME, organism-based. As to conditions: in vivo.
Data set [21] can be described thus: Unbound fraction in human gut. Also on record: dosed compound name Casopitant. Type of data set: ADME, tissue-based.
The target of a further data set is CYP3A4 (Homo sapiens, UniProt P08684). The experiment in a line: Metabolism dependent inactivation of CYP3A4 in human liver microsomes pretreated with compound in presence of midazolam substrate and NADPH by HPLC-MS/MS method relative to untreated control. Particulars: probe midazolam.
CYP3A4, sequence (P08684 whole entry): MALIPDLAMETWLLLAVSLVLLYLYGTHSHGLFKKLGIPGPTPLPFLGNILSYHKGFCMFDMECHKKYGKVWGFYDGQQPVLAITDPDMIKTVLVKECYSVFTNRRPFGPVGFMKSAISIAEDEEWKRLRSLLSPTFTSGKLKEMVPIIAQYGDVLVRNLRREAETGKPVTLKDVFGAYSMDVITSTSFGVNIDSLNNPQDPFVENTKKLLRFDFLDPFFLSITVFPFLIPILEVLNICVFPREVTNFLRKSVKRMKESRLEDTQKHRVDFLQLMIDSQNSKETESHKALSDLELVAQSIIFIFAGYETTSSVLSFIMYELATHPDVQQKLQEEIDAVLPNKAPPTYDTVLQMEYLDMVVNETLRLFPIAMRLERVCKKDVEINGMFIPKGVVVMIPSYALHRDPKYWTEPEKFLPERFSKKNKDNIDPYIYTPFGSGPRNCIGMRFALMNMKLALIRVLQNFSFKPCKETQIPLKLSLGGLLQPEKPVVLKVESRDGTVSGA
The target in data set [22] is T1, Cytochrome P450 3A4. The data set is described as follows: Drug metabolism assessed as human recombinant CYP3A4-mediated GSK525060 formation at 10 uM after 30 mins by HPLC-MS/MS method. It is filed as ADME. As to conditions: recombinant enzyme, 0.5 h. The method in brief:
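Recombinant human CYP3A4 in 50 mM phosphate buffer, pH 7.4, with an NADPH-generating system. […] GSK525060 formation quantified by HPLC-MS/MS.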

For data set [23], the system named is Homo sapiens. The data set is described as follows: AUC in healthy human assessed as fold change at 100 mg, po in presence of 400 mg ketoconazole. It is filed as ADME, organism-based, Plasma. Also on record: dosed compound name Casopitant. As to conditions: in vivo. The method in brief:
as §2

In data set [24] the target is T1, Cytochrome P450 3A4. The data set is described as follows: Fraction of drug metabolized assessed as human CYP3A4-mediated drug metabolism. It is filed as ADME. Particulars: recombinant enzyme.
Data set [25] can be described thus: Unbound fraction in human plasma. Type of data set: ADME, cell-free.
Data set [26] can be described thus: Cmax in healthy human at 150 mg, po administered as single dose on day 8 and cotreated with rifampin at 600 mg, po qd on day 1 to 9. Type of data set: ADME, organism-based. Particulars: in vivo.
A short description of data set [27]: Volume of distribution at steady state in human. It is filed as ADME, organism-based. Also on record: dosed compound name Casopitant. Particulars: in vivo, read-out: Vdss.
Data set [28] in a line: AUC (0 to t) in healthy human at 150 mg, po administered as single dose. Also on record: dosed compound name Casopitant. Particulars: plasma. Type of data set: ADME, organism-based.
A short description of data set [29]: Tmax in healthy human at 100 mg, po administered as single dose. Particulars: in vivo. Also on record: dosed compound name Casopitant. It is filed as ADME, organism-based.
Data set [30] is described as follows: AUC (0 to t) in healthy human at 100 mg, po administered as single dose. Type of data set: ADME, organism-based. Also on record: dosed compound name Casopitant. As to conditions: plasma.

A word on the Tmax: it is the time at which the peak concentration occurs. A word on the logP: it is a log measure of how a compound divides between an organic and an aqueous phase. Read a high logP as higher lipophilicity. A word on the pKa: it is the pH at which an ionisable group is half protonated. The low end stands for a group that gives up its proton readily, the high end for a group that holds its proton tightly. For orientation: Cmax means the highest concentration seen after dosing. As a reminder, the half-life is how long it takes for the measured level to halve. Broadly, the AUC(0-t) is exposure summed from dosing to a finite time, without extrapolation to infinity. As usually defined, the fraction unbound is the share of the substance not bound to proteins or other matrix. The low end stands for little free substance, the high end for much free substance.

T1 sequence (P08684 whole entry): as above

Turning to `COC(=O)C1=C(C)NC(C)=C(C(=O)OC)C1c1ccccc1[N+](=O)[O-]` [NIFEDIPINE], the “fold change (FC)” value in the data set on Homo sapiens [1] is recorded as 1.42; in the data set on Homo sapiens [2], 1.56; in the data set with Homo sapiens [3] it was 1.77; with Homo sapiens [4], 1.61.

Regarding `Cc1ncc2n1-c1ccc(Cl)cc1C(c1ccccc1F)=NC2` [MIDAZOLAM], the “fold change (FC)” value in the data set on Homo sapiens [1] stood at 3.49; in the data set with Homo sapiens [2], 2.02; with Homo sapiens [3] it was 2.67; in the data set on Homo sapiens [4], 1.76.

For the compound `CC(=O)N1CCN([C@H]2CCN(C(=O)N(C)[C@H](C)c3cc(C(F)(F)F)cc(C(F)(F)F)c3)[C@@H](c3ccc(F)cc3C)C2)CC1` [CASOPITANT], the “fold change (FC)” value with Homo sapiens [5] is 0.04; with Homo sapiens [16], 0.11; with Homo sapiens [17] it was 2.71; with Homo sapiens [23], 12.1. The Tmax in data set [6] came out at 1.25 h; in data set [8] it was 1 h; in [20], 2 h; in [29] it was 1 h. In [7], this compound had a logP of 5.6. The Drug metabolism entry on Cytochrome P450 3A4 [9] and on Cytochrome P450 3A4 [22] was “metabolite_detected” throughout. Besides, in data set [10], the pKa is 6.3. Moreover, the peak concentration (Cmax) in data set [11] was found to be 457 ng/mL; in data set [12], 1250 ng/mL; in data set [14] it was 847 ng/mL; in [26], 93.2 ng/mL. The half-life in data set [13] was 19.2 h; in data set [15], 6.45 h. In addition, in the data set on Liver microsome, the CLint was 25 µL/min/mg. For the same compound, the AUC(0-t) in data set [18] came out at 273 ng·h/mL; in data set [19], 31200 ng·h/mL; in data set [28] it was 6570 ng·h/mL; in data set [30], 2590 ng·h/mL. The fraction unbound in data set [21] came to 1; in [25] it was 0.005. In addition, the KI at CYP3A4 turned out to be 3.1 µM. Further, at Cytochrome P450 3A4 [24], the Fm is recorded as 1. Moreover, the Vd in data set [27] amounted to 2.58 L/kg.
